Measurements from paper PMC3361572 (Chemistry & biology, 2012).

Legend:
FAAH [1] = molecular target: T1, FAAH (Rattus norvegicus, UniProt P97612); experiment: competitive ABPP, rat brain membrane proteome; type: biochemical; conditions: read-out: IC50 (95% CI), rat FAAH; competitive ABPP, rat brain membrane proteome
T1 sequence (P97612 1-579): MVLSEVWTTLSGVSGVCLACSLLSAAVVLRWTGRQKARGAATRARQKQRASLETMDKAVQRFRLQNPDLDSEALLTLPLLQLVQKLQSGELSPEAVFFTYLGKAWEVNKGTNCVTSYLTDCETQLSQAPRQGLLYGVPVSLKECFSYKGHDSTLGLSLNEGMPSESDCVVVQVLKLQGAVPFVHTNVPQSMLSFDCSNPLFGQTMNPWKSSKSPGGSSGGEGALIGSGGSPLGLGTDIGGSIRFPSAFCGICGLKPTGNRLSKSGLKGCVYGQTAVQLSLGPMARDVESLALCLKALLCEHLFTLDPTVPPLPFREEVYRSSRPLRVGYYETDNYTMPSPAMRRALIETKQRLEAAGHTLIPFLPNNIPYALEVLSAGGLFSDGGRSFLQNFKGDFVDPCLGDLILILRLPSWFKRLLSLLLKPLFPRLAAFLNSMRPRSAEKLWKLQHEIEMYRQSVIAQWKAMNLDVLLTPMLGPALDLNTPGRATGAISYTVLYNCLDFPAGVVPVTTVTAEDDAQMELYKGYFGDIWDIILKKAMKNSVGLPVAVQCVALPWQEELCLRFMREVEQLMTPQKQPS
Outline: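 Rat brain proteome pre-treated with test compound, then labelled with the serine hydrolase-directed fluorophosphonate-rhodamine (FP-Rh) activity-based probe. Proteins separated by SDS-PAGE and detected by in-gel fluorescence scanning. Inhibition scored as loss of FP-Rh labelling of the FAAH band. IC50 calculated from the gel-based ABPP data.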

[2] = test system: other rat brain serine hydrolases; experiment: competitive ABPP, rat brain proteome, other serine hydrolases; type: biochemical
Outline: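 Rat brain proteome was preincubated with test compound, then labelled with the serine hydrolase-directed probe FP-rhodamine. Proteins were separated by SDS-PAGE and scanned by in-gel fluorescence. Inhibition of individual serine hydrolases was scored as reduced probe labelling.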

hFAAH = molecular target: T2, hFAAH (Homo sapiens, UniProt O00519); experiment: competitive ABPP, proteomes of transiently transfected HEK293T cells; type: biochemical; conditions: for IC50: read-out: IC50 (95% CI), human FAAH, competitive ABPP, transfected HEK293T cell proteome
T2 sequence (O00519 1-579): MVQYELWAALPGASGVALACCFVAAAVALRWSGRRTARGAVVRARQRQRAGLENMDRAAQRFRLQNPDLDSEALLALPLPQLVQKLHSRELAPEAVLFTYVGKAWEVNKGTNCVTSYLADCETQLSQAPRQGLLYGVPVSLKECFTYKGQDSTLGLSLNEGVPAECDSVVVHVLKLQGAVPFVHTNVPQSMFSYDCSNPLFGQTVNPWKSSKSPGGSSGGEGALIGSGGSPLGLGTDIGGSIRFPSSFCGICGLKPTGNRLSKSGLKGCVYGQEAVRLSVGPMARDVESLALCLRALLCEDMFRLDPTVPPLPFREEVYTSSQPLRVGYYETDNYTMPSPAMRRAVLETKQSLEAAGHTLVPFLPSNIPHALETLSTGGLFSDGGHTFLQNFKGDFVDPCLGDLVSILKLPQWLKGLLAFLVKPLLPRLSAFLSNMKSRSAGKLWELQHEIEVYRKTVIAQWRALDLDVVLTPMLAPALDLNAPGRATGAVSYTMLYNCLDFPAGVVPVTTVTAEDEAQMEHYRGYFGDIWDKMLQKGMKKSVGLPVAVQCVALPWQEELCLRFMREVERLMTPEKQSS

MAGL [3] = molecular target: T3, MAGL (Rattus norvegicus, UniProt Q8R431); experiment: competitive ABPP, rat brain membrane proteome; type: biochemical; conditions: read-out: IC50 (95% CI), rat MAGL; competitive ABPP, rat brain membrane proteome
T3 sequence (Q8R431 1-303): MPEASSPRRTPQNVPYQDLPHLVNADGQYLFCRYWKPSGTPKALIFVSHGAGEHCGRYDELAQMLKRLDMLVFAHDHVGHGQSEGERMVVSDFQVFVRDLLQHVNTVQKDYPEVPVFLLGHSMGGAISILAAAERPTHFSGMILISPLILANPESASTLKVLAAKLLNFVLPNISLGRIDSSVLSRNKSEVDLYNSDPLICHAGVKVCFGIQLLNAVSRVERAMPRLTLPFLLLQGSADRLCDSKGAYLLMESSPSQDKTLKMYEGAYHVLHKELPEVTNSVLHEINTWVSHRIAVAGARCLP
Outline: (§1)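 Brain (mouse or rat) or mouse lung proteomes were preincubated with the test compound, then treated with the serine hydrolase probe FP-Rh. Samples were separated by SDS-PAGE and read by in-gel fluorescence scanning. Inhibition was taken as reduced FP-Rh labelling of MAGL, ABHD6, FAAH or CES bands, and IC50 values were calculated from quantified gel bands. Three independent experiments.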

FAAH [4] = molecular target: T4, FAAH (Mus musculus, UniProt O08914); experiment: competitive ABPP, mouse brain membrane proteome; type: biochemical
T4 sequence (O08914 1-579): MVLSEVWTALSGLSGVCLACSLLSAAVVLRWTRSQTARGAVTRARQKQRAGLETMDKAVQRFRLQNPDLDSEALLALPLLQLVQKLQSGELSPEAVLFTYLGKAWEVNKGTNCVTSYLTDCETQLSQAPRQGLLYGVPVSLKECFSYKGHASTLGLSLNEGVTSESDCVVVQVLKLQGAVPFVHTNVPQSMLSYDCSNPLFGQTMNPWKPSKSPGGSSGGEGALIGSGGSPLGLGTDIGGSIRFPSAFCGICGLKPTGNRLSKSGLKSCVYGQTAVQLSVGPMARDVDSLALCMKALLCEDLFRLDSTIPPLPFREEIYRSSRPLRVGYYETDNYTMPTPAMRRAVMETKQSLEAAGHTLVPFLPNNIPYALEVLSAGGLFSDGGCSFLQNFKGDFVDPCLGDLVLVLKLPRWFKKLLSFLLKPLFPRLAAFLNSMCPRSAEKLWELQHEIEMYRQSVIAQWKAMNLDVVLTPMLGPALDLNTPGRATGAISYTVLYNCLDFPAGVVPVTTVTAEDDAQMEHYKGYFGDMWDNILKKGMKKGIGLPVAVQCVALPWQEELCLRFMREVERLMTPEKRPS
Outline: as §1

hMAGL = molecular target: T5, hMAGL (Homo sapiens, UniProt Q99685); experiment: competitive ABPP, proteomes of transiently transfected HEK293T cells; type: biochemical; conditions: read-out: IC50 (95% CI), human MAGL, transfected HEK293T cell proteome
T5 sequence (Q99685 1-303): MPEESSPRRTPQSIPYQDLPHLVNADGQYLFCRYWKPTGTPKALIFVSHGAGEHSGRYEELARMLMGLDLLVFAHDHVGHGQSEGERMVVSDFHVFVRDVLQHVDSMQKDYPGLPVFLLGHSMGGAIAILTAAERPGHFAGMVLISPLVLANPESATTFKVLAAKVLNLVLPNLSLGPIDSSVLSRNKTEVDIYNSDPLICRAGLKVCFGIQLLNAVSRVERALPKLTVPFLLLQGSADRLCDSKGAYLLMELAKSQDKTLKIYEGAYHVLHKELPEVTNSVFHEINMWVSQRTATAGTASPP

MAGL [5] = molecular target: T6, MAGL (Mus musculus, UniProt O35678); experiment: competitive ABPP, mouse brain membrane proteome; type: biochemical; conditions: mouse brain proteome, competitive ABPP
T6 sequence (O35678 1-303): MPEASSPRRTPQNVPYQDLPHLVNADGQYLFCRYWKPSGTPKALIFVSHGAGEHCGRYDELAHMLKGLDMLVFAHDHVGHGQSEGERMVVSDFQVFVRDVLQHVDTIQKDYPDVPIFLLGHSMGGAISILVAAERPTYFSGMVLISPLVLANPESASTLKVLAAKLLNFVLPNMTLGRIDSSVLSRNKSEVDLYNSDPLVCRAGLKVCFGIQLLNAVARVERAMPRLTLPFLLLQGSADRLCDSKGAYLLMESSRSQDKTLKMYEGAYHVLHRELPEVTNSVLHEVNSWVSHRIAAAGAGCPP

FAAH [6] = molecular target: T4, FAAH; experiment: competitive ABPP of brain from inhibitor-treated mice; type: in vivo
[7] = test system: brain 2-AG, AA, AEA, PEA, OEA; experiment: brain lipid profile of inhibitor-treated mice; type: in vivo, mouse; conditions: 40 mg kg^−1 p.o., six days
[8] = previously noted by the authors, no reference given; cited from earlier work
[9] = test system: carboxylesterase (CES) enzymes; experiment: gel-based ABPP of liver, lung and spleen from inhibitor-treated mice; type: in vivo, mouse
[10] = no reference given; cited from earlier work

Row | SMILES | IC50 (FAAH [1]) | additional off-target reactivity with other rat brain serine hydrolases [2] | IC50 (hFAAH) | IC50 (MAGL [3]) | FAAH inhibition / cross-reactivity (gel-based ABPP) (FAAH [4]; mouse brain proteome, concentration range tested 0.001–50 μM) | IC50 (hMAGL) | potency for MAGL relative to FAAH (MAGL [5]) | FAAH reactivity (FAAH [4]; competitive ABPP, up to 10 μM) | brain FAAH inhibition, chronic dosing (FAAH [6]; 40 mg kg^−1 p.o., six days) | inhibition of brain FAAH (FAAH [6]; highest dose tested 40 mg kg^−1 p.o., 4 h) | brain 2-AG and NAE levels, chronic dosing [7] | solubility in dosing vehicle [8] | CES inhibition in peripheral tissues, chronic dosing ([9]; 40 mg kg^−1 p.o., six days) | reactivity with CESs in liver, lung and spleen ([9]; 1–40 mg kg^−1 p.o., 4 h) | cross-reactivity with hFAAH (competitive ABPP) (hFAAH; lysates of HEK293T cells transfected with hFAAH) | pKa [10]
1 | CN(Cc1cccc(-c2ccncc2)c1)C(=O)OC(C(F)(F)F)C(F)(F)F [JW618] | > 50 µM | did not detect any additional off-target reactivity | > 50 µM | 0.385 µM | no detectable crossreactivity with FAAH |  |  |  |  |  |  |  |  |  |  | 
2 | O=C(OC(C(F)(F)F)C(F)(F)F)N1CCN(Cc2cccc(Oc3ccccc3)c2)CC1 [JW642] | 14 µM | did not detect any additional off-target reactivity | 20.6 µM | 0.014 µM |  | 0.0037 µM | > 1000 fold | no observable FAAH reactivity up to 10 μM |  |  |  |  |  |  |  | 
3 | O=C(Oc1ccc([N+](=O)[O-])cc1)N1CCC(C(O)(c2ccc3c(c2)OCO3)c2ccc3c(c2)OCO3)CC1 [JZL184, reference compound] | 3.57 µM |  | > 50 µM | 0.262 µM |  |  |  |  | not only inhibited MAGL, but also FAAH | partially inhibit FAAH | increases in both 2-AG and NAEs | limited solubility | several CES enzymes in peripheral tissues | significant reactivity with several CESs | no detectable cross-reactivity with FAAH up to 50 μM | 
4 | OC(C(F)(F)F)C(F)(F)F [hexafluoroisopropanol] |  |  |  |  |  |  |  |  |  |  |  |  |  |  |  | ~ 9.3
